Source: ChEMBL document CHEMBL4732105, “First orally bioavailable prodrug of proteolysis targeting chimera (PROTAC) degrades cyclin-dependent kinases 2/4/6 in vivo” (Eur J Med Chem, 2021)
pIC50: −log10 of the molar value. Values belong to the molecule of their own block, whether it stands above or below them. Calls of active or inactive are those of the source. No cut-off for these calls is given here.

What was measured:
[1] = Cmax in Sprague-Dawley rat at 200 mg/kg, po; assay type: ADME, organism-based; design: route oral, dose 200 mg/kg; details: in vivo
Summary of the method: (§1)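 Single oral dose of 200 mg/Kg to SD rats (n = 3). Prodrug and released active degrader quantified in plasma over 0–12 h; Cmax, Tmax and AUC0-12 derived by non-compartmental model.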

[2] = Cmax in Sprague-Dawley rat at 10 mg/kg, iv; assay type: ADME, organism-based; design: route intravenous, dose 10 mg/kg; details: in vivo
[3] = Tmax in Sprague-Dawley rat at 200 mg/kg, po; assay type: ADME, organism-based; details: in vivo
Summary of the method: (§2)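 SD rats, n = 3, single dose of prodrug: IV by tail vein at 10 mg/Kg, or PO at 200 mg/Kg. Plasma levels of prodrug and released active degrader followed over 0–12 h. Parameters derived by a non-compartmental model.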

[4] = AUC (0 to 12 hrs) in Sprague-Dawley rat at 200 mg/kg, po; assay type: ADME, organism-based; design: time < 12 hr, route oral, dose 200 mg/kg; details: in vivo; summary of the method: as §1
[5] = AUC (0 to 12 hrs) in Sprague-Dawley rat at 10 mg/kg, iv; assay type: ADME, organism-based; design: time < 12 hr, route intravenous, dose 10 mg/kg; details: in vivo
[6] = Oral bioavailability in Sprague-Dawley rat at 200 mg/kg; assay type: ADME, organism-based; details: in vivo; summary of the method: as §2
B16-F10 [7] = assay: Antitumor activity against mouse B16F10 cells xenografted in C57BL/6J mouse assessed as supression in tumor size at 200 mg/kg, po measured after 15 days; assay type: functional, organism-based; details: time 15.0 day
Summary of the method: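 C57BL/6J mice given B16F10 cells […], then dosed orally versus vehicle. Tumor volume and body weight monitored; tumors weighed on day 15 (n = 6). Tumor tissue (n = 5) immunostained for CDK2/4/6.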

[8] = Toxicity in mouse C57BL/6J mouse xenografted with B16F10 cells assessed as effect on body weight at 200 mg/kg, po measured after 15 days; assay type: organism-based; details: in vivo, 360 h, time 15 day
Summary of the method: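 C57BL/6J mice injected […] with B16F10 cells and given compound orally. Tumor volume and body weight monitored, and tumors weighed on day 15. Mean ± SD, n = 6.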

B16-F10 [9] = assay: Cytotoxicity against mouse B16F10 cells assessed as reduction in cell viability after 72 hrs by MTT assay; assay type: functional, cell-based; details: B16-F10, 72 h
Summary of the method: (§3)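 Cells exposed to compound for 72 h and viability read by MTT; IC50 from three independent experiments.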

A-375 = assay: Cytotoxicity against human A375 cells assessed as reduction in cell viability after 72 hrs by MTT assay; assay type: functional, cell-based; details: A-375, 72 h; summary of the method: as §3
CDK6/cyclin D3 = CDK6/cyclin D3 (Homo sapiens, UniProt Q00534); assay: Inhibition of CDK6/Cyclin D (unknown origin); assay type: protein-complex assay
Sequence of CDK6/cyclin D3 (P30281 whole entry): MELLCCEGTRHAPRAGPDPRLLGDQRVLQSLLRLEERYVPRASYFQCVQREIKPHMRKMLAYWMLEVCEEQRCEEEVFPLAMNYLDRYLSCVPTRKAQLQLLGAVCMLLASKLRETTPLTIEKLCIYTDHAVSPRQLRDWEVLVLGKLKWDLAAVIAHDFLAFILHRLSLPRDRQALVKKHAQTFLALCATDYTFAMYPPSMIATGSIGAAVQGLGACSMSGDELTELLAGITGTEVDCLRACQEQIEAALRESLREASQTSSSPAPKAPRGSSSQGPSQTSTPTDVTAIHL
Sequence of CDK6/cyclin D3 (Q00534 whole entry): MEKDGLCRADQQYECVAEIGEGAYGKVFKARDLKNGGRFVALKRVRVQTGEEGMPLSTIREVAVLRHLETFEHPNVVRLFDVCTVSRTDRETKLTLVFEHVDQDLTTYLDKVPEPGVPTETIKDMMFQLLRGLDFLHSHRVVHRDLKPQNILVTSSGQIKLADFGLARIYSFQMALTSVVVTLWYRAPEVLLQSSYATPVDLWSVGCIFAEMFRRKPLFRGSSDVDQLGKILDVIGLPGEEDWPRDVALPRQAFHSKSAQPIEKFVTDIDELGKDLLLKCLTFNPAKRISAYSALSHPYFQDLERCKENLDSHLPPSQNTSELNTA

[10] = molecular target: Cyclin-dependent kinase 4/cyclin D1 (Homo sapiens, UniProt P11802); assay: Inhibition of CDK4/cyclin D1 (unknown origin); assay type: protein-complex assay
Sequence of Cyclin-dependent kinase 4/cyclin D1 (P11802 whole entry): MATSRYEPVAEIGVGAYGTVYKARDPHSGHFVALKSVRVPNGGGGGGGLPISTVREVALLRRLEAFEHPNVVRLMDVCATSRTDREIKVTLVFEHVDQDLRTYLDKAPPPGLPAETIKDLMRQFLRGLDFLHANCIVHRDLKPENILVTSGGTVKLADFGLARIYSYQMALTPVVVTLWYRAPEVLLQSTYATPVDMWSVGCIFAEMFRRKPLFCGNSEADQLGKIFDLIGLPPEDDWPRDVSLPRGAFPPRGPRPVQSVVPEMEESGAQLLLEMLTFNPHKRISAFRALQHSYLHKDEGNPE
Sequence of Cyclin-dependent kinase 4/cyclin D1 (P24385 whole entry, further chain): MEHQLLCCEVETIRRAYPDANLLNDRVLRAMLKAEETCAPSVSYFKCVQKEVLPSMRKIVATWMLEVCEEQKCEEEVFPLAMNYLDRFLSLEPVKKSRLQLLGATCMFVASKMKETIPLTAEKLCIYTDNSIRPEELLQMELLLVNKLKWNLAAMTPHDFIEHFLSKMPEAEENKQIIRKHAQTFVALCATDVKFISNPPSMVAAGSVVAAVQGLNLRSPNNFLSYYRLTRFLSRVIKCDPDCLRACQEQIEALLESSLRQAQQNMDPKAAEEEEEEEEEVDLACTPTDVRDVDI

[11] = molecular target: Cyclin-dependent kinase 2/cyclin E1 (Homo sapiens, UniProt P24941); assay: Inhibition of CDK2/Cyclin E (unknown origin); assay type: protein-complex assay

- Cmax [1]: 2260 µg/mL
- Cmax [2]: 111 µg/mL
- Tmax [3]: 15 min
- AUC [4]: 2810 µg·h/mL
- AUC [5]: 95.7 µg·h/mL
- bioavailability [6]: 68%
Compound: CN(C)C(=O)c1cc2cnc(Nc3ccc(C(=O)NCCCCCCNc4cccc5c4C(=O)N(C4CCC(=O)N(COC(=O)C(C)(C)C)C4=O)C5=O)cc3)nc2n1C1CCCC1 (stereo not given)
- Activity (B16-F10 [7]): Active
- Activity [8]: Non-Toxic

Compound: CN(C)C(=O)c1cc2cnc(Nc3ccc(N4CCNCC4)cn3)nc2n1C1CCCC1 [RIBOCICLIB]
- pIC50 (B16-F10 [9]): < 5.00
- pIC50 (A-375): < 5.00

- pIC50 (CDK6/cyclin D3): 7.00
- pIC50 [10]: 6.95
- pIC50 [11]: 6.41
Compound: COC(=O)c1ccc(Nc2ncc3cc(C(=O)N(C)C)n(C4CCCC4)c3n2)cc1

Compound: Nc1cccc2c1C(=O)N(C1CCC(=O)NC1=O)C2=O (stereo not given) [POMALIDOMIDE]
- pIC50 (B16-F10 [9]): < 5.00
- pIC50 (A-375): < 5.00
